Test system: Fibroblast
Assay: Multiplex assay against human fibroblast
Format: toxicity, cell-based
In short: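 Live cells were stained at seeding with Hoechst33342, BioTracker Green Microtubule Cytoskeleton Dye, MitoTracker Red and Annexin V Alexa Fluor 680. Following compound addition, they were imaged on a CQ1 microscope at 37°C and 5% CO2 and gated by CellPathfinder machine learning into Hoechst high-intensity objects or normal cells, with normal cells split into healthy, pyknosed or fragmented nuclei and pyknosed cells into mitotic or apoptotic. Tubulin, mitochondrial-mass and membrane-permeability phenotypes are per cents of healthy-nucleus cells.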

[1] = 12 h, 1 µM, compound concentration 1 uM, replicate 1
[2] = 12 h, 1 µM, compound concentration 1 uM, replicate 2
[3] = 12 h, 10 µM, compound concentration 10 uM, replicate 1
[4] = 12 h, 10 µM, compound concentration 10 uM, replicate 2
[5] = 24 h, 1 µM, compound concentration 1 uM, replicate 1
[6] = 24 h, 1 µM, compound concentration 1 uM, replicate 2
[7] = 24 h, 10 µM, compound concentration 10 uM, replicate 1
[8] = 24 h, 10 µM, compound concentration 10 uM, replicate 2
[9] = 48 h, 1 µM, compound concentration 1 uM, replicate 1
[10] = 48 h, 1 µM, compound concentration 1 uM, replicate 2
[11] = 48 h, 10 µM, compound concentration 10 uM, replicate 1
[12] = 48 h, 10 µM, compound concentration 10 uM, replicate 2

With Cl.O=C(O)c1cc(-c2ccc(C3CCNCC3)cc2)c2ccc(-c3ccc(C(F)(F)F)cc3)cc2c1 the “Population Apoptotic (%)” value [1] was 65%, the “Population Fragmented Nuclei (%)” value [1] was 31% and the “Population Healthy Nuclei (%)” value [1] was 31%. For the same molecule, the “Population Hoechst High Intensity Objects (%)” value [1] was 20%, the “Population Membrane Permeable-Phenotype (%)” value [1] was 31% and the “Population Mitochondria Different-Phenotype (%)” value [1] was 5%. The “Population Mitotic Cells (%)” value [1] was 34%, the “Population Normal (%)” value [1] was 79% and the “Population Pyknosed Nuclei (%)” value [1] was 37%. For the same molecule, the “Population Tubulin-Different-Phenotype (%)” value [1] was 21%, the “Total Cell Count” value [1] was 77 and the “Population Apoptotic (%)” value [2] was 50%. The “Population Fragmented Nuclei (%)” value [2] was 11%, the “Population Healthy Nuclei (%)” value [2] was 83% and the “Population Hoechst High Intensity Objects (%)” value [2] was 5%. For the same molecule, the “Population Membrane Permeable-Phenotype (%)” value [2] was 3%, the “Population Mitochondria Different-Phenotype (%)” value [2] was 16% and the “Population Mitotic Cells (%)” value [2] was 50%. The “Population Normal (%)” value [2] was 94%, the “Population Pyknosed Nuclei (%)” value [2] was 5% and the “Population Tubulin-Different-Phenotype (%)” value [2] was 36%. The “Total Cell Count” value [2] was 60, the “Population Apoptotic (%)” value [3] was 62% and the “Population Fragmented Nuclei (%)” value [3] was 27%. For the same molecule, the “Population Healthy Nuclei (%)” value [3] was 40%, the “Population Hoechst High Intensity Objects (%)” value [3] was 18% and the “Population Membrane Permeable-Phenotype (%)” value [3] was 5%. The “Population Mitochondria Different-Phenotype (%)” value [3] was 20%, the “Population Mitotic Cells (%)” value [3] was 37% and the “Population Normal (%)” value [3] was 81%. The “Population Pyknosed Nuclei (%)” value [3] was 32%, the “Population Tubulin-Different-Phenotype (%)” value [3] was 57% and the “Total Cell Count” value [3] was 122. For the same molecule, the “Population Apoptotic (%)” value [4] was 60%, the “Population Fragmented Nuclei (%)” value [4] was 14% and the “Population Healthy Nuclei (%)” value [4] was 64%. The “Population Hoechst High Intensity Objects (%)” value [4] was 14%, the “Population Membrane Permeable-Phenotype (%)” value [4] was 10% and the “Population Mitochondria Different-Phenotype (%)” value [4] was 13%. For the same molecule, the “Population Mitotic Cells (%)” value [4] was 40%, the “Population Normal (%)” value [4] was 85% and the “Population Pyknosed Nuclei (%)” value [4] was 21%. The “Population Tubulin-Different-Phenotype (%)” value [4] was 23%, the “Total Cell Count” value [4] was 38 and the “Population Apoptotic (%)” value [5] was 62%. For the same molecule, the “Population Fragmented Nuclei (%)” value [5] was 24%, the “Population Healthy Nuclei (%)” value [5] was 47% and the “Population Hoechst High Intensity Objects (%)” value [5] was 21%. The “Population Membrane Permeable-Phenotype (%)” value [5] was 44%, the “Population Mitochondria Different-Phenotype (%)” value [5] was 7% and the “Population Mitotic Cells (%)” value [5] was 37%. The “Population Normal (%)” value [5] was 78%, the “Population Pyknosed Nuclei (%)” value [5] was 28% and the “Population Tubulin-Different-Phenotype (%)” value [5] was 44%. The “Total Cell Count” value [5] was 73, the “Population Apoptotic (%)” value [6] was 20% and the “Population Fragmented Nuclei (%)” value [6] was 11%. For the same molecule, the “Population Healthy Nuclei (%)” value [6] was 79%, the “Population Hoechst High Intensity Objects (%)” value [6] was 3% and the “Population Membrane Permeable-Phenotype (%)” value [6] was 4%. For the same molecule, the “Population Mitochondria Different-Phenotype (%)” value [6] was 9%, the “Population Mitotic Cells (%)” value [6] was 80% and the “Population Normal (%)” value [6] was 96%. The “Population Pyknosed Nuclei (%)” value [6] was 9%, the “Population Tubulin-Different-Phenotype (%)” value [6] was 30% and the “Total Cell Count” value [6] was 62. For the same molecule, the “Population Apoptotic (%)” value [7] was 53%, the “Population Fragmented Nuclei (%)” value [7] was 35% and the “Population Healthy Nuclei (%)” value [7] was 36%. For the same molecule, the “Population Hoechst High Intensity Objects (%)” value [7] was 15%, the “Population Membrane Permeable-Phenotype (%)” value [7] was 12% and the “Population Mitochondria Different-Phenotype (%)” value [7] was 27%. For the same molecule, the “Population Mitotic Cells (%)” value [7] was 46%, the “Population Normal (%)” value [7] was 84% and the “Population Pyknosed Nuclei (%)” value [7] was 28%. The “Population Tubulin-Different-Phenotype (%)” value [7] was 62%, the “Total Cell Count” value [7] was 131 and the “Population Apoptotic (%)” value [8] was 61%. The “Population Fragmented Nuclei (%)” value [8] was 17%, the “Population Healthy Nuclei (%)” value [8] was 61% and the “Population Hoechst High Intensity Objects (%)” value [8] was 8%. The “Population Membrane Permeable-Phenotype (%)” value [8] was 7%, the “Population Mitochondria Different-Phenotype (%)” value [8] was 5% and the “Population Mitotic Cells (%)” value [8] was 38%. For the same molecule, the “Population Normal (%)” value [8] was 91%, the “Population Pyknosed Nuclei (%)” value [8] was 20% and the “Population Tubulin-Different-Phenotype (%)” value [8] was 16%. The “Total Cell Count” value [8] was 56, the “Population Apoptotic (%)” value [9] was 50% and the “Population Fragmented Nuclei (%)” value [9] was 30%. The “Population Healthy Nuclei (%)” value [9] was 40%, the “Population Hoechst High Intensity Objects (%)” value [9] was 20% and the “Population Membrane Permeable-Phenotype (%)” value [9] was 48%. For the same molecule, the “Population Mitochondria Different-Phenotype (%)” value [9] was 0%, the “Population Mitotic Cells (%)” value [9] was 50% and the “Population Normal (%)” value [9] was 79%. For the same molecule, the “Population Pyknosed Nuclei (%)” value [9] was 29%, the “Population Tubulin-Different-Phenotype (%)” value [9] was 40% and the “Total Cell Count” value [9] was 78. The “Population Apoptotic (%)” value [10] was 100%, the “Population Fragmented Nuclei (%)” value [10] was 16% and the “Population Healthy Nuclei (%)” value [10] was 82%. For the same molecule, the “Population Hoechst High Intensity Objects (%)” value [10] was 8%, the “Population Membrane Permeable-Phenotype (%)” value [10] was 6% and the “Population Mitochondria Different-Phenotype (%)” value [10] was 2%. The “Population Mitotic Cells (%)” value [10] was 0%, the “Population Normal (%)” value [10] was 91% and the “Population Pyknosed Nuclei (%)” value [10] was 1%. For the same molecule, the “Population Tubulin-Different-Phenotype (%)” value [10] was 26%, the “Total Cell Count” value [10] was 104 and the “Population Apoptotic (%)” value [11] was 76%. The “Population Fragmented Nuclei (%)” value [11] was 42%, the “Population Healthy Nuclei (%)” value [11] was 46% and the “Population Hoechst High Intensity Objects (%)” value [11] was 21%. The “Population Membrane Permeable-Phenotype (%)” value [11] was 11%, the “Population Mitochondria Different-Phenotype (%)” value [11] was 9% and the “Population Mitotic Cells (%)” value [11] was 23%. For the same molecule, the “Population Normal (%)” value [11] was 78%, the “Population Pyknosed Nuclei (%)” value [11] was 11% and the “Population Tubulin-Different-Phenotype (%)” value [11] was 37%. The “Total Cell Count” value [11] was 146, the “Population Apoptotic (%)” value [12] was 100% and the “Population Fragmented Nuclei (%)” value [12] was 57%. For the same molecule, the “Population Healthy Nuclei (%)” value [12] was 38%, the “Population Hoechst High Intensity Objects (%)” value [12] was 9% and the “Population Membrane Permeable-Phenotype (%)” value [12] was 4%. For the same molecule, the “Population Mitochondria Different-Phenotype (%)” value [12] was 12%, the “Population Mitotic Cells (%)” value [12] was 0% and the “Population Normal (%)” value [12] was 90%. The “Population Pyknosed Nuclei (%)” value [12] was 3%, the “Population Tubulin-Different-Phenotype (%)” value [12] was 58% and the “Total Cell Count” value [12] was 139.

— ChEMBL document CHEMBL4689842, “EUbOPEN Chemogenomics Library wave 1” (2021)
